Structures are written as SMILES.

For this experiment, the target named is T1, Gonadotropin-releasing hormone receptor (Rattus norvegicus, UniProt P30969).
T1 sequence (P30969 whole entry): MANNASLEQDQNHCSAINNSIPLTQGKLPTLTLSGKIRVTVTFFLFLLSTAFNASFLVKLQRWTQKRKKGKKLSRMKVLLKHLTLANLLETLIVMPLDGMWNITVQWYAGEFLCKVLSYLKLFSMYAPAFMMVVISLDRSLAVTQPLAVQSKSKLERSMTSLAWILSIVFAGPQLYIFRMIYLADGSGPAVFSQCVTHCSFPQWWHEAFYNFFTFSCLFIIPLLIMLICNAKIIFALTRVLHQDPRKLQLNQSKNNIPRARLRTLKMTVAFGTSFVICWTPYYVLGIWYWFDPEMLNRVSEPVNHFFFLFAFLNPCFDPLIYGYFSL
The experiment is described as follows: Competitive radioligand binding assay for rat Gonadotropin-releasing hormone receptor cells stably transfected in human HEK293. The method, boiled down:
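Membranes from HEK-293 cells stably expressing rat GnRH receptor (5% sucrose homogenate; nuclei removed at 3000g, membranes pelleted at 20000g, 4 °C), 7 µg protein in 10 mM Hepes pH 7.5, 150 mM NaCl, 0.1% BSA. Competitor at varying concentrations vs des-Gly10-[125I-Tyr5,DAla6,NMeLeu7,Pro9-NHEt]GnRH (~100 000 cpm), 90 min; PEI-coated GF/C filtration, PBS wash, γ counting. Ki by nonlinear least-squares fit; ≥3 independent experiments, mean ± SEM.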
What is called Ki is the equilibrium dissociation constant of an inhibitor or competing ligand from its target. Low readings indicate a stronger hold on the target, high ones a looser hold on the target. Regarding `CC(=O)N[C@@H]1CC(=O)N[C@H](C)C(=O)NCC[C@H](C(=O)N[C@@H](CO)C(=O)N[C@@H](Cc2ccc(O)cc2)C(=O)N[C@H](Cc2ccc3ccccc3c2)C(=O)N[C@@H](CC(C)C)C(=O)N[C@@H](CCCN=C(N)N)C(=O)N2CCC[C@H]2C(=O)N[C@H](C)C(N)=O)NC(=O)[C@@H](Cc2ccc(Cl)cc2)NC1=O`, the Ki was 0.57 nM.

`CC(=O)N[C@H]1CC(=O)NC[C@@H](C(=O)N[C@@H](CO)C(=O)N[C@@H](Cc2ccc(O)cc2)C(=O)N[C@H](Cc2ccc3ccccc3c2)C(=O)N[C@@H](CC(C)C)C(=O)N[C@@H](CCCN=C(N)N)C(=O)N2CCC[C@H]2C(=O)N[C@H](C)C(N)=O)NC(=O)[C@@H](Cc2ccc(Cl)cc2)NC1=O` gave a Ki of 31 nM.

`CC(=O)N[C@@H]1CC(=O)NCCC[C@H](C(=O)N[C@@H](CO)C(=O)N[C@@H](Cc2ccc(O)cc2)C(=O)N[C@H](Cc2ccc3ccccc3c2)C(=O)N[C@@H](CC(C)C)C(=O)N[C@@H](CCCN=C(N)N)C(=O)N2CCC[C@H]2C(=O)N[C@H](C)C(N)=O)NC(=O)[C@@H](Cc2ccc(Cl)cc2)NC1=O` gave a Ki of 1.6 nM.

For `CC(=O)N[C@@H]1CCC(=O)NCCCC[C@H](C(=O)N[C@H]2CC(=O)NC[C@@H](C(N)=O)NC(=O)[C@@H]3CCCN3C(=O)[C@@H]3CCCCNC(=O)CC[C@H](NC2=O)C(=O)N[C@H](Cc2ccc4ccccc4c2)C(=O)N[C@@H](CC(C)C)C(=O)N3)NC(=O)[C@@H](Cc2ccc(Cl)cc2)NC1=O`, the affinity, expressed as Ki, was 4.6 nM.

`CC(=O)N[C@@H]1CC(=O)NCC(=O)NCC[C@H](C(=O)N[C@@H](CO)C(=O)N[C@@H](Cc2ccc(O)cc2)C(=O)N[C@H](Cc2ccc3ccccc3c2)C(=O)N[C@@H](CC(C)C)C(=O)N[C@@H](CCCN=C(N)N)C(=O)N2CCC[C@H]2C(=O)N[C@H](C)C(N)=O)NC(=O)[C@@H](Cc2ccc(Cl)cc2)NC1=O` returned a Ki of 0.7 nM.

The molecule `CC(=O)N[C@@H]1CC(=O)NCCC(=O)NCCC[C@H](C(=O)N[C@@H](CO)C(=O)N[C@@H](Cc2ccc(O)cc2)C(=O)N[C@H](Cc2ccc3ccccc3c2)C(=O)N[C@@H](CC(C)C)C(=O)N[C@@H](CCCN=C(N)N)C(=O)N2CCC[C@H]2C(=O)N[C@H](C)C(N)=O)NC(=O)[C@@H](Cc2ccc(Cl)cc2)NC1=O` returned a Ki of 0.17 nM.

As to `CC(=O)N[C@@H]1CC(=O)NCC(=O)NCCC[C@H](C(=O)N[C@@H](CO)C(=O)N[C@@H](Cc2ccc(O)cc2)C(=O)N[C@H](Cc2ccc3ccccc3c2)C(=O)N[C@@H](CC(C)C)C(=O)N[C@@H](CCCN=C(N)N)C(=O)N2CCC[C@H]2C(=O)N[C@H](C)C(N)=O)NC(=O)[C@@H](Cc2ccc(Cl)cc2)NC1=O`, the Ki amounted to 0.34 nM.

The molecule `CC(=O)N[C@@H]1CC(=O)NCCCC[C@H](C(=O)N[C@H]2CC(=O)NC[C@@H](C(N)=O)NC(=O)[C@@H]3CCCN3C(=O)[C@H](CCCN=C(N)N)NC(=O)[C@H](CC(C)C)NC(=O)[C@@H](Cc3ccc4ccccc4c3)NC(=O)[C@H](Cc3ccc(O)cc3)NC2=O)NC(=O)[C@@H](Cc2ccc(Cl)cc2)NC1=O` displayed a Ki of 1.2 nM.

Regarding `CC(=O)N[C@@H]1CCC(=O)NCC(=O)NCCCC[C@H](C(=O)N[C@@H](CO)C(=O)N[C@@H](Cc2ccc(O)cc2)C(=O)N[C@H](Cc2ccc3ccccc3c2)C(=O)N[C@@H](CC(C)C)C(=O)N[C@@H](CCCN=C(N)N)C(=O)N2CCC[C@H]2C(=O)N[C@H](C)C(N)=O)NC(=O)[C@@H](Cc2ccc(Cl)cc2)NC1=O`, the Ki is 1.5 nM.

Consider `CC(=O)N[C@@H]1CC(=O)N[C@@H](C)C(=O)NCCC[C@H](C(=O)N[C@@H](CO)C(=O)N[C@@H](Cc2ccc(O)cc2)C(=O)N[C@H](CCCN=C(N)N)C(=O)N[C@@H](CC(C)C)C(=O)N[C@@H](CCCN=C(N)N)C(=O)N2CCC[C@H]2C(=O)N[C@H](C)C(N)=O)NC(=O)[C@@H](Cc2ccc(Cl)cc2)NC1=O`, for which the Ki was 350 nM.

For the molecule `CC(=O)N[C@@H]1CCC(=O)NCCC[C@H](C(=O)N[C@@H](CO)C(=O)N[C@@H](Cc2ccc(O)cc2)C(=O)N[C@H](Cc2ccc3ccccc3c2)C(=O)N[C@@H](CC(C)C)C(=O)N[C@@H](CCCN=C(N)N)C(=O)N2CCC[C@H]2C(=O)N[C@H](C)C(N)=O)NC(=O)[C@@H](Cc2ccc(Cl)cc2)NC1=O`, the Ki was 5.2 nM.

For the origin of these results see ChEMBL document CHEMBL1132958, “Design of monocyclic (1-3) and dicyclic (1-3/4-10) gonadotropin releasing hormone (GnRH) antagonists” (J Med Chem, 2000).
